From ChEMBL document CHEMBL3120104, “Discovery of the first C-nucleoside HCV polymerase inhibitor (GS-6620) with demonstrated antiviral response in HCV infected patients” (J Med Chem, 2014)
pEC50: −log10 of the molar value. In brackets after ≈: the same amount, converted by molar mass.

How the values were obtained:
[1] = Lipophilicity, log D of the compound by HPLC/UV method; format: physicochemical
In short: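 A 10 mM DMSO stock was diluted 1:100 into 1:1 acetonitrile/water, shaken 30 min, and analysed by HPLC/UV on a C18 column with 20 mM ammonium acetate/acetonitrile mobile phase.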

[2] = system: Syrian golden hamster; assay: Cmax in golden syrian hamster assessed as liver triphosphate level at 1 mg/kg, iv by LC/MS/MS analysis; format: ADME, organism-based, Mesocricetus auratus; design: dose 1 mg/kg, route intravenous; conditions: in vivo
In short: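 Golden Syrian hamsters in groups of 12, dosed iv at 1 mg-equiv/kg in EtOH/PEG400/water adjusted to pH 4 with HCl (0.5 mg-equiv/mL). Liver homogenised in ice-cold 70% MeOH with 0.1% KOH, 67 mM EDTA and 0.25 μM Cl-ATP internal standard, then centrifuged, dried and reconstituted. Triphosphate measured by LC/MS/MS; endogenous ATP checked for sample stability.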

[3] = Half life in human intestinal S9 fraction at 2 uM by LC/MS/MS analysis; format: ADME, Intestine
In short: (§1)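 Compound at 2 μM was incubated with human intestinal or hepatic S9 fraction plus NADPH and UDPGA for 90 min at 37 °C. Time-point samples were quenched in aqueous acetonitrile/methanol with internal standard and analysed by LC/MS/MS. Half-life came from an exponential first-order fit, and hepatic extraction was predicted from half-life using the well-stirred model.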

[4] = system: Hepatitis C virus; assay: Antiviral activity against HCV genotype 1b infected in human HuH7 cells assessed as inhibition of viral replication after 3 days by luminescence assay; format: functional, organism-based, Hepacivirus hominis; conditions: Huh-7, 72 h
In short: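 Multiplex replicon assay carrying a renilla luciferase reporter, with stable GT1b, 1a and 2a replicons and chimeric 2b, 3a, 4a, 5a and 6a replicons. 2000 replicon cells/well in medium without Geneticin. Ten-step 1:3 serial dilutions, four replicates, 0.44% DMSO final. Incubated 3 days at 37 °C, 5% CO₂. Luminescence normalised to DMSO wells and to protease-inhibitor (ITMN-191) wells. EC50 from a four-parameter Hill fit.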

[5] = Permeability across apical to basolateral side in human Caco2 cells at 10 uM after 1 to 2 hrs by LC/MS/MS analysis; format: ADME, cell-based; conditions: Caco-2, read-out: permeability
In short: (§2)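 Caco-2 monolayers were grown at least 21 days, and membrane integrity was checked by TEER after buffer equilibration. Test compound was dosed at 10 μM on the apical or basolateral side, in duplicate wells. Receiver samples at 1 and 2 h were precipitated with acetonitrile plus internal standard and run by LC/MS/MS.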

[6] = Oral bioavailability in golden syrian hamster at 5 mg/kg; format: ADME, organism-based, Mesocricetus auratus; conditions: in vivo
[7] = Permeability across basolateral to apical side in human Caco2 cells at 10 uM after 1 to 2 hrs by LC/MS/MS analysis; format: ADME, cell-based; conditions: Caco-2, read-out: permeability; in short: as §2
[8] = Aqueous solubility of the compound in phosphate buffer at pH 7 by reverse-phase UPLC-UV method; format: physicochemical
In short: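 Excess solid was suspended in pH 7 phosphate buffer at ambient temperature, sonicated, then stirred for at least 2 h. After centrifugation, the supernatant was quantified by reverse-phase UPLC-UV.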

[9] = Cytotoxicity against human HuH7 cells after 3 days by fluorescence assay; format: cell-based; conditions: Huh-7 cells
In short: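 Huh-7 HCV replicon cells were seeded at 2000 cells/well in medium without Geneticin. Compounds were added as ten-point 1:3 DMSO dilutions in quadruplicate (final DMSO 0.44%), with […] as the 100% cytotoxicity control. After 3 days at 37 °C, cells were washed and given 400 nM calcein AM for 30 min at RT, and fluorescence read at ex 490/em 520 nm. Signal was normalized to DMSO and puromycin wells, and CC50 taken from a four-parameter Hill fit.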

[10] = Metabolic stability in human liver S9 fraction assessed as extraction at 2 uM after 90 mins by LC/MS/MS analysis; format: ADME, subcellular; conditions: read-out: Stability; in short: as §1
[11] = system: Syrian golden hamster; assay: Cmax in golden syrian hamster assessed as liver triphosphate level at 5 mg/kg, po by LC/MS/MS analysis; format: ADME, organism-based, Mesocricetus auratus; design: dose 5 mg/kg, route oral; conditions: in vivo
In short: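 Groups of 12 Golden Syrian hamsters were dosed orally at 5 mg-equiv/kg. Vehicle was EtOH/PEG400/water buffered with 50 mM pH 4 citrate at 2.5 mg-equiv/mL. Liver was homogenized in four volumes of ice-cold 0.1% KOH/67 mM EDTA in 70% MeOH containing 0.25 μM Cl-ATP, then centrifuged, dried and reconstituted in 1 mM ammonium phosphate pH 7.0. Triphosphate was measured by LC/MS/MS, with endogenous ATP checked for sample stability.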

[12] = system: Hepatitis C virus; assay: Selectivity ratio of EC50 for HCV harboring NS5B RNA dependent RNA polymerase S282T mutant to EC50 for wild-type HCV; format: functional, Hepacivirus hominis
[13] = Oral absorption in beagle dog at 5 mg/kg, po by LC/MS/MS analysis; format: ADME, organism-based, Canis lupus familiaris; design: dose 5 mg/kg, route oral; conditions: in vivo
In short: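 Naive male beagle dogs were dosed once, orally at 5 mg/kg in EtOH/PEG 400/50 mM citrate buffer pH 4 (5/40/55), or intravenously at 0.5 mg/kg for reference. Plasma was sampled over 24 h and processed by acetonitrile precipitation. Bioavailability %F = AUC_po × Dose_iv / (AUC_iv × Dose_po).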

[14] = AUC (0 to infinity) in portal vein cannulated beagle dog at 0.5 mg/kg, iv by LC/MS/MS analysis; format: ADME, organism-based, Canis lupus familiaris; design: time infinity, dose 0.5 mg/kg, route intravenous; conditions: plasma
In short: (§3)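 Naive male beagle dogs got a single intravenous infusion of 0.5 mg/kg in EtOH/PEG 400/water 5/20/75, adjusted to pH 4 with HCl. EDTA-K3 blood was collected over 24 h and plasma isolated. Plasma was precipitated with acetonitrile to a final 60%, filtered, dried, reconstituted in 20% acetonitrile and analysed.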

[15] = AUC (0 to infinity) in jagular vein cannulated beagle dog at 0.5 mg/kg, iv by LC/MS/MS analysis; format: ADME, organism-based, Canis lupus familiaris; design: time infinity, dose 0.5 mg/kg, route intravenous; conditions: plasma; in short: as §3
[16] = system: Hepatocyte; assay: Prodrug coversion in human hepatocytes assessed as triphosphate formation assesed per million cells at 10 uM incubated for 1 hr followed by compound washout by liquid chromatography coupled with mass spectrometry; format: ADME, cell-based; design: dose 10 uM
In short: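 Confluent primary human hepatocytes (0.88 × 10⁶ cells/well, Williams E medium) were exposed to 10 μM compound for 1 h, then to drug-free medium for 23 h. Cells were collected during and after exposure and extracted. Triphosphate was quantified by LC/MS/MS and expressed per million cells.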

[17] = Metabolic stability in serum (unknown origin); format: ADME
[18] = system: Huh-7; assay: Prodrug coversion in human HuH7 cells assessed as triphosphate formation at 10 uM after 24 hrs by liquid chromatography coupled with mass spectrometry; format: ADME, cell-based; conditions: huh-7, 24 h
In short: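 Huh-7 cells carrying the GT1b replicon, grown to confluency in 12-well plates (0.88 × 10⁶ cells/well). Exposed 24 h to 10 μM compound, then washed with ice-cold saline and extracted overnight in frozen 70% methanol. Dried extract resuspended in 1 mM ammonium phosphate pH 8.5. Triphosphate quantified by LC/triple-quadrupole MS.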

SMILES	logD [1]	Cmax [2] [µM]	half-life at 2 µM [3] [h]	pEC50 [4]	Papp A→B at 10 µM [5] [nm/s]	bioavailability [6] [%]	Papp B→A at 10 µM [7] [nm/s]	solubility [8] [mg/mL]	CC50 at 72 h [9] [µM]	hepatic extraction ratio at 1.5 h, 2 µM [10]	Cmax [11] [µM]	Ratio EC50 [12]	Fa [13] [%]	AUC(0-inf) [14] [nM·h]	AUC(0-inf) [15] [nM·h]	Drug metabolism [16]	Stability [17]	Drug metabolism [18] [µM]
CCOC(=O)[C@H](C)NP(=O)(OC[C@H]1O[C@@](C#N)(c2ccc3c(N)ncnn23)[C@](C)(O)[C@@H]1O)Oc1ccccc1 (stereo partly specified)	1.6	4.48	1.15	5.84	1.7	2.5	29.8	0.108 (≈ 193 µM)	> 89	0.89	0.57							
C[C@@]1(O)[C@H](O)[C@@H](CO)O[C@H]1n1ccc2c(N)ncnc21 [BETA-2'-C-METHYL-7-DEAZA-ADENOSINE]												>95						
C#C[C@@]1(c2ccc3c(N)ncnn23)O[C@H](CO)[C@@H](O)[C@@]1(C)O				< 4.05														
CCC(CC)COC(=O)[C@H](C)NP(=O)(OC[C@H]1O[C@@](C#N)(c2ccc3c(N)ncnn23)[C@](C)(O)[C@@H]1O)Oc1ccccc1 (stereo partly specified)	2.7	8.33	1.23	6.36	3.6	5.4	72	0.0018 (≈ 2.92 µM)	35	0.97	2.26		7.9	210	20			
CC[C@H](C)OC(=O)[C@H](C)NP(=O)(OC[C@H]1O[C@@](C#N)(c2ccc3c(N)ncnn23)[C@](C)(O)[C@@H]1O)Oc1ccccc1 (stereo partly specified)	2.1		9.87	6.64	14.7		179	0.2 (≈ 340 µM)	> 89	0.93	1.27		16	800	120	Active	Stable	
C[C@H](NP(=O)(OC[C@H]1O[C@@](C#N)(c2ccc3c(N)ncnn23)[C@](C)(O)[C@@H]1O)Oc1ccccc1)C(=O)OCC(C)(C)C (stereo partly specified)	2.3	5.18	1.42	6.74	6.9	5.6	291	0.115 (≈ 191 µM)	85	0.94	1.44		13	250	90			
CC(C)OC(=O)[C@H](C)NP(=O)(OC[C@H]1O[C@@](C#N)(c2ccc3c(N)ncnn23)[C@](C)(O)[C@@H]1O)Oc1ccccc1 (stereo partly specified)	1.8	5.65	> 10.2	5.98	1.6	1.9	89.2	0.306 (≈ 533 µM)	> 89	0.9	0.53		10	990	160		Stable	20
